According to ChEMBL document CHEMBL1138564, “Microwave-induced synthesis and anti-microbial activities of 7,10,11,12-tetrahydrobenzo[c]acridin-8(9H)-one derivatives” (2009):
Active and inactive are the calls of the source.

Assays:
Escherichia coli [1] = assay: Antimicrobial activity against Escherichia coli NCIM 2065 at 1000 ug/disk after 24 hrs by disk diffusion method; type: functional; details: NCIM 2065, 24 h, read-out: DIZ
Method in brief: (§1)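 Disc diffusion on Mueller–Hinton agar. 100 µl of bacterial suspension at 10⁸ CFU/ml is spread on the plate. Discs carry test compounds at two loadings, dissolved in DMSO; DMSO alone serves as negative control. Ofloxacin disc is the positive reference. Plates are incubated at 37 °C for 24 h, and the inhibition zone diameter is measured.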

Escherichia coli [2] = assay: Antimicrobial activity against Escherichia coli NCIM 2065 at 500 ug/disk after 24 hrs by disk diffusion method; type: functional; details: NCIM 2065, 24 h, read-out: DIZ; method in brief: as §1
Bacillus subtilis [3] = assay: Antimicrobial activity against Bacillus subtilis NCIM 2063 at 500 ug/disk after 24 hrs by disk diffusion method; type: functional; details: NCIM 2063, 24 h, read-out: DIZ; method in brief: as §1
Bacillus subtilis [4] = assay: Antimicrobial activity against Bacillus subtilis NCIM 2063 at 1000 ug/disk after 24 hrs by disk diffusion method; type: functional; details: NCIM 2063, 24 h, read-out: DIZ; method in brief: as §1
Bacillus cereus [5] = assay: Antimicrobial activity against Bacillus cereus NCIM 2155 at 500 ug/disk after 24 hrs by disk diffusion method; type: functional; details: NCIM 2155, 24 h, read-out: DIZ; method in brief: as §1
Bacillus cereus [6] = assay: Antimicrobial activity against Bacillus cereus NCIM 2155 at 1000 ug/disk after 24 hrs by disk diffusion method; type: functional; details: NCIM 2155, 24 h, read-out: DIZ; method in brief: as §1
Aliivibrio fischeri [7] = assay: Antimicrobial activity against Vibrio fischeri NCIM 2154 at 500 ug/disk after 24 hrs by disk diffusion method; type: functional
Method in brief: (§2)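 Disc diffusion. 100 µl of bacterial suspension at 10⁸ CFU/ml was spread on Mueller–Hinton agar. Discs loaded with test compound dissolved in DMSO were placed on the lawn, with a DMSO-only disc as negative control. Plates were incubated at 37 °C for 24 h, and the inhibition zone diameter was measured.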

Aliivibrio fischeri [8] = assay: Antimicrobial activity against Vibrio fischeri NCIM 2154 at 1000 ug/disk after 24 hrs by disk diffusion method; type: functional; method in brief: as §2
[9] = system: Rhodococcus corynebacterioides; assay: Antimicrobial activity against Corynebacterium rubrum NCIM 2252 at 500 ug/disk after 24 hrs by disk diffusion method; type: functional; details: Rhodococcoides corynebacterioides; method in brief: as §1
Salmonella typhimurium [10] = assay: Antimicrobial activity against Salmonella Typhimurium NCIM 2501 at 1000 ug/disk after 24 hrs by disk diffusion method; type: functional; details: Salmonella enterica subsp. enterica serovar Typhimurium; method in brief: as §2
Salmonella typhimurium [11] = assay: Antimicrobial activity against Salmonella Typhimurium NCIM 2501 at 500 ug/disk after 24 hrs by disk diffusion method; type: functional; details: Salmonella enterica subsp. enterica serovar Typhimurium; method in brief: as §2
[12] = system: Rhodococcus corynebacterioides; assay: Antimicrobial activity against Corynebacterium rubrum NCIM 2252 at 1000 ug/disk after 24 hrs by disk diffusion method; type: functional; details: Rhodococcoides corynebacterioides; method in brief: as §1
Staphylococcus [13] = assay: Antimicrobial activity against Staphylococcus albus NCIM 2178 at 500 ug/disk after 24 hrs by disk diffusion method; type: functional; method in brief: as §2
Staphylococcus [14] = assay: Antimicrobial activity against Staphylococcus albus NCIM 2178 at 1000 ug/disk after 24 hrs by disk diffusion method; type: functional; method in brief: as §2
Proteus vulgaris [15] = assay: Antimicrobial activity against Proteus vulgaris NCIM 2027 at 500 ug/disk after 24 hrs by disk diffusion method; type: functional; method in brief: as §1
Proteus vulgaris [16] = assay: Antimicrobial activity against Proteus vulgaris NCIM 2027 at 1000 ug/disk after 24 hrs by disk diffusion method; type: functional; method in brief: as §1
Aspergillus flavus [17] = assay: Antimicrobial activity against Aspergillus flavus NCIM 902 at 500 ug/disk after 72 hrs by disk diffusion method; type: functional; details: NCIM 902, 72 h, read-out: DIZ
Method in brief: (§3)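 Disc diffusion on Sabouraud's dextrose agar. 100 µl of fungal suspension at 10⁶ CFU/ml is spread on the plate. Discs carry test compounds at two loadings in DMSO; DMSO alone is the negative control. Clotrimazole disc is the positive reference. Plates are incubated at 27 °C for 72 h, and the zone of inhibition diameter is measured.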

Aspergillus flavus [18] = assay: Antimicrobial activity against Aspergillus flavus NCIM 902 at 1000 ug/disk after 72 hrs by disk diffusion method; type: functional; details: NCIM 902, 72 h, read-out: DIZ; method in brief: as §3
Rhodotorula mucilaginosa [19] = assay: Antimicrobial activity against Rhodotorula rubra NCIM 3174 at 500 ug/disk after 72 hrs by disk diffusion method; type: functional; details: NCIM 3174, 72 h, read-out: DIZ
Method in brief: (§4)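 Fungal disc diffusion. 100 µl of suspension at 10⁶ CFU/ml was spread on Sabouraud's dextrose agar. Discs carrying test compound in DMSO were applied, with a DMSO-only disc as negative control. Plates were incubated at 27 °C for 72 h, and the zone of inhibition diameter was measured.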

Rhodotorula mucilaginosa [20] = assay: Antimicrobial activity against Rhodotorula rubra NCIM 3174 at 1000 ug/disk after 72 hrs by disk diffusion method; type: functional; details: NCIM 3174, 72 h, read-out: DIZ; method in brief: as §4
Aspergillus fumigatus [21] = assay: Antimicrobial activity against Aspergillus fumigatus NCIM 902 at 500 ug/disk after 72 hrs by disk diffusion method; type: functional; method in brief: as §3
Aspergillus fumigatus [22] = assay: Antimicrobial activity against Aspergillus fumigatus NCIM 902 at 1000 ug/disk after 72 hrs by disk diffusion method; type: functional; details: NCIM 902, 72 h, read-out: DIZ; method in brief: as §3
Aspergillus parasiticus [23] = assay: Antimicrobial activity against Aspergillus parasiticus NCIM 904 at 500 ug/disk after 72 hrs by disk diffusion method; type: functional; details: NCIM 904, 72 h, read-out: DIZ; method in brief: as §3
Aspergillus parasiticus [24] = assay: Antimicrobial activity against Aspergillus parasiticus NCIM 904 at 1000 ug/disk after 72 hrs by disk diffusion method; type: functional; details: NCIM 904, 72 h, read-out: DIZ; method in brief: as §3
Penicillium chrysogenum [25] = assay: Antimicrobial activity against Penicillium chrysogenum NCIM 707 at 500 ug/disk after 72 hrs by disk diffusion method; type: functional; method in brief: as §3
Penicillium chrysogenum [26] = assay: Antimicrobial activity against Penicillium chrysogenum NCIM 707 at 1000 ug/disk after 72 hrs by disk diffusion method; type: functional; method in brief: as §3
Lipomyces lipofer [27] = assay: Antimicrobial activity against Lipomyces lipofer NCIM 3252 at 500 ug/disk after 72 hrs by disk diffusion method; type: functional; method in brief: as §3
Lipomyces lipofer [28] = assay: Antimicrobial activity against Lipomyces lipofer NCIM 3252 at 1000 ug/disk after 72 hrs by disk diffusion method; type: functional; method in brief: as §3
Klebsiella aerogenes [29] = assay: Antimicrobial activity against Klebsiella aerogenes NCIM 2239 at 1000 ug/disk after 24 hrs by disk diffusion method; type: functional; method in brief: as §1
Klebsiella aerogenes [30] = assay: Antimicrobial activity against Klebsiella aerogenes NCIM 2239 at 500 ug/disk after 24 hrs by disk diffusion method; type: functional; method in brief: as §1
Pseudomonas aeruginosa [31] = assay: Antimicrobial activity against Pseudomonas aeruginosa NCIM 2200 at 1000 ug/disk after 24 hrs by disk diffusion method; type: functional; method in brief: as §1
Pseudomonas aeruginosa [32] = assay: Antimicrobial activity against Pseudomonas aeruginosa NCIM 2200 at 500 ug/disk after 24 hrs by disk diffusion method; type: functional; method in brief: as §2
Aspergillus flavus [33] = assay: Antimicrobial activity against Aspergillus flavus NCIM 902 after 72 hrs by serial dilution method; type: functional; details: NCIM 535, 72 h, in the assay text read “NCIM 535” for “NCIM 902”
Method in brief: (§5)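 MIC by broth dilution in Sabouraud's dextrose broth, only for fungi sensitive in disc diffusion. Two-fold serial dilutions of compounds are made in 1 ml broth per tube, range 3.9 to 1000. Inoculated tubes are incubated at 27 °C for 72 h.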

Rhodotorula mucilaginosa [34] = assay: Antimicrobial activity against Rhodotorula rubra NCIM 3174 after 72 hrs by serial dilution method; type: functional; details: NCIM 3174, 72 h
Method in brief: (§6)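 MIC by broth dilution in Sabouraud's dextrose broth, run only on fungi found sensitive in the disc assay. Twofold serial dilutions were made in 1 ml broth per tube, covering 3.9 to 1000. Inoculated tubes were incubated at 27 °C for 72 h.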

Aspergillus fumigatus [35] = assay: Antimicrobial activity against Aspergillus fumigatus NCIM 902 after 72 hrs by serial dilution method; type: functional; details: NCIM 902, 72 h; method in brief: as §5
Aspergillus parasiticus [36] = assay: Antimicrobial activity against Aspergillus parasiticus NCIM 904 after 72 hrs by serial dilution method; type: functional; details: NCIM 904, 72 h; method in brief: as §5
Trichoderma viride [37] = assay: Antimicrobial activity against Trichoderma viride NCIM 1195 after 72 hrs by serial dilution method; type: functional; details: NCIM 1195, 72 h; method in brief: as §6
Trichoderma viride [38] = assay: Antimicrobial activity against Trichoderma viride NCIM 1195 at 500 ug/disk after 72 hrs by disk diffusion method; type: functional; details: NCIM 1195, 72 h, read-out: DIZ; method in brief: as §4
Trichoderma viride [39] = assay: Antimicrobial activity against Trichoderma viride NCIM 1195 at 1000 ug/disk after 72 hrs by disk diffusion method; type: functional; details: NCIM 1195, 72 h, read-out: DIZ; method in brief: as §4
Escherichia coli [40] = assay: Antimicrobial activity against Escherichia coli NCIM 2065 after 24 hrs by serial dilution method; type: functional; details: NCIM 2065, 24 h
Method in brief: (§7)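 Broth dilution MIC in nutrient broth, run only for organisms found sensitive in disc diffusion. Compounds are two-fold serially diluted in 1 ml sterile broth per tube, spanning 3.9 to 1000. Inoculated tubes are incubated at 37 °C for 24 h.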

Bacillus subtilis [41] = assay: Antimicrobial activity against Bacillus subtilis NCIM 2063 after 24 hrs by serial dilution method; type: functional; details: NCIM 2063, 24 h; method in brief: as §7
Bacillus cereus [42] = assay: Antimicrobial activity against Bacillus cereus NCIM 2155 after 24 hrs by serial dilution method; type: functional; details: NCIM 2155, 24 h; method in brief: as §7
Aspergillus niger [43] = assay: Antimicrobial activity against Aspergillus niger NCIM 1196 at 500 ug/disk after 72 hrs by disk diffusion method
Aspergillus niger [44] = assay: Antimicrobial activity against Aspergillus niger NCIM 1196 at 1000 ug/disk after 72 hrs by disk diffusion method

O=C1CCCC2=C1C(c1ccccc1)c1ccc3ccccc3c1N2 (centres undefined)
12 mm: zone of inhibition at 1000 µg/disc (Rhodotorula mucilaginosa [20]) | zone of inhibition at 1000 µg/disc (Trichoderma viride [39])
31.2 µg/mL: MIC (Rhodotorula mucilaginosa [34]) | MIC (Trichoderma viride [37])
inactive: diameter of the inhibition zone (DIZ) (Aliivibrio fischeri [7]) | diameter of the inhibition zone (DIZ) (Aliivibrio fischeri [8]) | diameter of the inhibition zone (DIZ) [9] | diameter of the inhibition zone (DIZ) (Salmonella typhimurium [10]) | diameter of the inhibition zone (DIZ) (Salmonella typhimurium [11]) | diameter of the inhibition zone (DIZ) [12] | diameter of the inhibition zone (DIZ) (Staphylococcus [13]) | diameter of the inhibition zone (DIZ) (Staphylococcus [14]) | diameter of the inhibition zone (DIZ) (Proteus vulgaris [15]) | diameter of the inhibition zone (DIZ) (Proteus vulgaris [16]) | diameter of the inhibition zone (DIZ) (Aspergillus fumigatus [21]) | diameter of the inhibition zone (DIZ) (Penicillium chrysogenum [25]) | diameter of the inhibition zone (DIZ) (Penicillium chrysogenum [26]) | diameter of the inhibition zone (DIZ) (Lipomyces lipofer [27]) | diameter of the inhibition zone (DIZ) (Lipomyces lipofer [28]) | diameter of the inhibition zone (DIZ) (Klebsiella aerogenes [29]) | diameter of the inhibition zone (DIZ) (Klebsiella aerogenes [30]) | diameter of the inhibition zone (DIZ) (Pseudomonas aeruginosa [31]) | diameter of the inhibition zone (DIZ) (Pseudomonas aeruginosa [32]) | diameter of the inhibition zone (DIZ) (Aspergillus niger [43]) | diameter of the inhibition zone (DIZ) (Aspergillus niger [44])
10 mm: zone of inhibition at 1000 µg/disc (Bacillus subtilis [4]) | zone of inhibition at 1000 µg/disc (Aspergillus flavus [18])
9 mm: zone of inhibition at 1000 µg/disc (Escherichia coli [1]) | zone of inhibition at 1000 µg/disc (Bacillus cereus [6]) | zone of inhibition at 500 µg/disc (Aspergillus flavus [17]) | zone of inhibition at 1000 µg/disc (Aspergillus parasiticus [24])
62.5 µg/mL: MIC (Aspergillus flavus [33]) | MIC (Aspergillus fumigatus [35]) | MIC (Aspergillus parasiticus [36]) | MIC (Bacillus subtilis [41])
7 mm: zone of inhibition at 500 µg/disc (Aspergillus parasiticus [23])
11 mm: zone of inhibition at 1000 µg/disc (Aspergillus fumigatus [22]) | zone of inhibition at 500 µg/disc (Trichoderma viride [38])
8 mm: zone of inhibition at 500 µg/disc (Escherichia coli [2]) | zone of inhibition at 500 µg/disc (Bacillus subtilis [3]) | zone of inhibition at 500 µg/disc (Bacillus cereus [5]) | zone of inhibition at 500 µg/disc (Rhodotorula mucilaginosa [19])
125 µg/mL: MIC (Escherichia coli [40]) | MIC (Bacillus cereus [42])
